Activity calls are given as the source filed them. The rule behind the calls is not given here.
Experiments:
[1] = test system: Hepacivirus hominis; assay: Ratio of IC50 for HCV NS5B polymerase S282T mutant to IC50 for HCV NS5B polymerase by single-nucleotide incorporation assay
Method in brief: (§1)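 Run 30 min with 3 μM each NTP, competing nucleotide 300 nM. Full-length product was resolved on urea gels and quantified by phosphorimager. IC50 came from a four-parameter logistic fit, three independent experiments. The ratio is S282T IC50 over wild-type IC50.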

[2] = Inhibition of HCV NS5B polymerase assessed as blocking of full length RNA product formation by single-nucleotide incorporation assay; design: species or system Hepacivirus hominis; method in brief: as §1
[3] = biological target: RNA-directed RNA polymerase (Hepacivirus hominis, UniProt O39930, S282T); assay: Inhibition of HCV NS5B polymerase S282T mutant assessed as blocking of full length RNA product formation by single-nucleotide incorporation assay; method in brief: as §1
[4] = test system: Hepacivirus hominis; assay: Inhibition of HCV NS5B polymerase assessed as chain termination of RNA synthesis

RNA-directed RNA polymerase, sequence (O39930 entry or part of it S282T): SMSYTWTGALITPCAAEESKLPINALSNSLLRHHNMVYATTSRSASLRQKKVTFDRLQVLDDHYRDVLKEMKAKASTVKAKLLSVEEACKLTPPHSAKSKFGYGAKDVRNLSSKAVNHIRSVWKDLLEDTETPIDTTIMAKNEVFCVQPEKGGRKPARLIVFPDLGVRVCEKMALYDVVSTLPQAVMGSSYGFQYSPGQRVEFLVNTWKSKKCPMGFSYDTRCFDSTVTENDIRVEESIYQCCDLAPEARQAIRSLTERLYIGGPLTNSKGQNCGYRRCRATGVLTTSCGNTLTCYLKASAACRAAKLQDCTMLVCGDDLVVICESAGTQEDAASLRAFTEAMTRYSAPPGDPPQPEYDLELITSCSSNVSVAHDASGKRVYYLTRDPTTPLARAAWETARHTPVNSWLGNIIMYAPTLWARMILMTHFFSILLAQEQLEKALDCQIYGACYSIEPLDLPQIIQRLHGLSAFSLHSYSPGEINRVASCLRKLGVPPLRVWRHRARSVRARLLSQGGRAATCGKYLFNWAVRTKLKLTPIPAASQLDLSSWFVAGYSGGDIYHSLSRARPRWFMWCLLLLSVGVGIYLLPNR

SMILES | Ratio IC50 [1] | IC50 [2] [µM] | IC50 [3] [µM] | Activity [4]
Nc1ncnc2c1ncn2[C@@H]1O[C@H](COP(=O)(O)OP(=O)(O)OP(=O)(O)O)C[C@H]1O | 2 | 4.4 | 8.8 | Active
O=c1ccn([C@@H]2O[C@H](COP(=O)(O)OP(=O)(O)OP(=O)(O)O)C[C@H]2O)c(=O)[nH]1 | – | – | – | Active
Nc1nc2c(ncn2[C@@H]2O[C@H](COP(=O)(O)OP(=O)(O)OP(=O)(O)O)C[C@H]2O)c(=O)[nH]1 | – | – | – | Active
C[C@@]1(O)[C@H](O)[C@@H](COP(=O)(O)OP(=O)(O)OP(=O)(O)O)O[C@H]1n1cnc2c(N)ncnc21 | > 24 | 4.2 | > 100 | –
C[C@@]1(O)[C@H](O)[C@@H](COP(=O)(O)OP(=O)(O)OP(=O)(O)O)O[C@H]1n1ccc(N)nc1=O [2'-C-METHYLCYTIDINE TRIPHOSPHATE] | 9.5 | 6.3 | 60 | –
Nc1ccn([C@@H]2O[C@H](COP(=O)(O)OP(=O)(O)OP(=O)(O)O)C[C@H]2O)c(=O)n1 | 1.7 | 0.46 | 0.77 | Active

Source: ChEMBL document CHEMBL1155141, “Pyrophosphorolytic excision of nonobligate chain terminators by hepatitis C virus NS5B polymerase” (Antimicrob Agents Chemother, 2007)
